Data from publication PMC11978860 (Nature Communications, 2025).

How the values were obtained:
Assay type in all cases: in vivo, Drosophila melanogaster
[1] = tested on: AD-associated APP Drosophila third-instar larvae; experiment: Larval locomotor assay in AD-associated APP model
Method in brief: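 elavC155-Gal4/UAS-APP larvae (w1118 background), with parental crosses set on food containing the test compound in DMSO (final DMSO ≤0.01%) or DMSO alone, so larvae feed from hatching. Wandering third instars of either sex are rinsed in distilled water, placed on 2.5% agar over a 0.5 cm grid, and acclimated 1 min. Read-outs are speed (mm/s, video tracking) and head line crossings in 30 s. Analysis is one-way ANOVA with Dunnett's test.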

[2] = tested on: Tip60-RNAi-2 Drosophila larvae; experiment: Larval locomotor assay in second Tip60-RNAi line; settings: 100 uM, line crossing in 30 seconds
Method in brief: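 elavC155-Gal4 × UAS-Tip60 RNAi-2 progeny (w1118 background) are reared from hatching on food containing the test compound in DMSO (final DMSO ≤0.01%) or vehicle. Wandering third-instar larvae are rinsed and placed on a 2.5% agar plate over a 0.5 cm × 0.5 cm grid. After 1 min acclimation, head line crossings are counted over 30 s. Analysis is one-way ANOVA with Dunnett's comparisons.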

[3] = tested on: Tip60-RNAi knockdown Drosophila larvae; settings: oral in food; for Performance in rescuing locomotor defects (in words): compared to CTB

SMILES	Performance in rescuing locomotor defects (in words) [3]	other results
COC(=O)CCC(=O)COc1ccccc1C(=O)Nc1ccc(Cl)c(C(F)(F)F)c1 [C2, Methyl 5-(2-{[4-chloro-3-(trifluoromethyl)phenyl]carbamoyl}phenoxy)-4-oxopentanoate]	highest performers	Sustained effects to complete the assay and reach the wall (in words) [1]: sustained effects; Concentration significantly rescuing larval locomotor ability ([1]; oral in food): ≥ 50 µM; Rescue of locomotor deficits (in words) [2]: rescued locomotor deficits
CC(C)CNC(=O)COc1ccccc1C(=O)Nc1ccc(Cl)c(C(F)(F)F)c1 [C6, N-[4-Chloro-3-(trifluoromethyl)phenyl]-2-[2-(isobutylamino)-2-oxoethoxy]benzamide]	low-performing	
Cn1cc(C(=O)COc2ccccc2C(=O)Nc2ccc(Cl)c(C(F)(F)F)c2)cn1 [C1, N-[4-chloro-3-(trifluoromethyl)phenyl]-2-[2-(1-methyl-1H-pyrazol-4-yl)-2-oxoethoxy]benzamide]	low-performing	
CCOCCC(O)COc1ccccc1C(=O)Nc1ccc(Cl)c(C(F)(F)F)c1 (stereo not shown) [C5, N-[4-Chloro-3-(trifluoromethyl)phenyl]-2-(4-ethoxy-2-hydroxybutoxy)benzamide]	highest performers	
O=C(COc1ccccc1C(=O)Nc1ccc(Cl)c(C(F)(F)F)c1)NCC1CC1 [C10, N-[4-Chloro-3-(trifluoromethyl)phenyl]-2-{2-[(cyclopropylmethyl)amino]-2-oxoethoxy}benzamide]	low-performing	
O=C(Nc1ccc(Cl)c(C(F)(F)F)c1)c1ccccc1OCC(=O)N1CCNC1=O [C4, N-[4-Chloro-3-(trifluoromethyl)phenyl]-2-[2-oxo-2-(2-oxo-1-imidazolidinyl)ethoxy]benzamide]	no effect	
CCOc1ccccc1C(=O)Nc1ccc(Cl)c(C(F)(F)F)c1 [CTB, N-[4-chloro-3-(trifluoromethyl)phenyl]-2-ethoxybenzamide, reference compound]		Rescue of locomotor ability (in words) ([3]; 10 to 100 μM): significant rescue
O=C(Nc1ccc(Cl)c(C(F)(F)F)c1)c1ccccc1OCC(=O)C1CCOCC1 [C7, N-[4-Chloro-3-(trifluoromethyl)phenyl]-2-[2-oxo-2-(tetrahydro-2H-pyran-4-yl)ethoxy]benzamide]	low-performing	
COC(=O)CNC(=O)COc1ccccc1C(=O)Nc1ccc(Cl)c(C(F)(F)F)c1 [C9, Methyl N-[(2-{[4-chloro-3-(trifluoromethyl)phenyl]carbamoyl}phenoxy)acetyl]glycinate]	low-performing	
CNC(=O)NC(=O)COc1ccccc1C(=O)Nc1ccc(Cl)c(C(F)(F)F)c1 [C8, N-[4-Chloro-3-(trifluoromethyl)phenyl]-2-{2-[(methylcarbamoyl)amino]-2-oxoethoxy}benzamide]	highest performers	
